Assay outcomes: PubChem BioAssay, Sanford-Burnham Center for Chemical Genomics
An excerpt weighted towards active compounds, which were near 1.2% of everything screened.
Diaph act CS: compounds boosting diaphorase resazurin reduction – biochemical, uHTS, resorufin fluorescence, counter-screen for diaphorase-coupled primary assays, primary screen | Diaphorase/resazurin coupled assay, 16 min; hits give high values; 1 = vehicle wells, 0 = NADH-free wells | activation factor at 20 µM | 0.005% of 190,000 active | AID 1229, 2008;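 active = diaphorase activity raised at least twofold by the compound at 20 µM; inactive = activation factor below 2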
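Assay system: Purified diaphorase enzyme from Clostridium kluyveri | Amount: Enzyme 0.07 U/mL final | Dosing: Compound 20 µM once, DMSO 1% | Timing: 16 min reaction at room temperature | Detection: Fluorescence, excitation 544 nm and emission 590 nm | Evaluation: Higher resorufin formation from activation or reduction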
HKDC1 inh: HKDC1 hexokinase inhibitors, primary screen, biochemical, fluorescence, uHTS | 0.16% of 340,000 active | AID 493160, 2011 | Q2TB90 | inhibition, % at 20 µM | recombinant HKDC1, G6PDH/diaphorase resazurin coupled fluorescence;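 active = inhibition above about 35% when tested at 20 µM, limit read from the data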;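 also: plate controls were DMSO wells with enzyme for no effect and DMSO wells lacking enzyme for full effect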
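System: Recombinant HKDC1 hexokinase | Amount: HKDC1 at 5 µg/mL | Reagent: Glucose with 1 mM ATP | Doses: Single 20 µM dose | Incubation: Reaction time 90 min, room temperature, protected from light | Signal: Coupled resazurin fluorescence, excitation 525 nm, emission 613 nm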
Diaph inh CS: diaphorase inhibitors and chemical oxidizers, primary screen, counter-screen for diaphorase-coupled primary assays, biochemical, uHTS, resorufin fluorescence | diaphorase resazurin-to-resorufin fluorescence, NADH, 16 min; bacterial (C. kluyveri) enzyme, not human | inhibition, % at 20 µM | 0.69% of 190,000 active | AID 1217, 2008;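 active = primary screen inhibition at 20 µM above a set limit, cut at about 50% in these data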;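 also: plate controls were DMSO with full reaction for no effect and wells lacking NADH for full effect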
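Detection: fluorescence of resorufin formed from resazurin, Ex 544/Em 590 nm; test system: Clostridium kluyveri diaphorase enzyme; amount: 0.14 U/mL diaphorase, enzyme working solution; times: 16-min room-temperature incubation before reading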
G6PDH counter: L. mesenteroides G6PDH inhibitors, counter-screen for G6PDH-coupled screening assays, biochemical, Leuconostoc mesenteroides enzyme; AID 1020, 2008; Purified L. mesenteroides G6PDH, diaphorase/resazurin coupled fluorescence, 45 min; inhibition, % at 5 µM; 0.12% of 200,000 active; in the data active = inhibition above about 50%
PfG6PD inh: PfG6PD enzyme inhibitors, primary screen, biochemical, fluorescence intensity, uHTS; 0.78% of 350,000 active; glucose-6-phosphate dehydrogenase-6-phosphogluconolactonase (Plasmodium falciparum 3D7); PfGluPho enzyme, NADPH resazurin-diaphorase fluorescence; inhibition, % at 20 µM;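 active = inhibition reaching at least a set limit at 20 µM in the primary screen, cut at about 59% in these data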;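 also: 0% = DMSO wells with substrate and 100% = DMSO wells lacking glucose-6-phosphate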
PfGluPho conf: PfG6PD inhibitors, hit retest, confirmation, biochemical, fluorescence intensity, single concentration. inhibition, % at 20 µM. shares compounds with PfG6PD inh. recombinant PfGluPho, NADPH-diaphorase-resazurin fluorescence. AID 504753, 2011. 34% of 2,400 active;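 active = inhibition of at least 50% at 20 µM in any single replicate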;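 also: 0% = DMSO with substrate and 100% = DMSO lacking glucose-6-phosphate substrate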
Diaphorase 10uM: diaphorase inhibitors and chemical oxidizers, confirmation, counter-screen for P. falciparum G6PD inhibitor project, biochemical, fluorescence intensity, 10 µM NADPH; diaphorase-coupled resazurin reduction, NADPH 10 uM; 39% of 820 active; shares compounds with PfG6PD inh; AID 504862, 2011; inhibition, % at 20 µM;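 active = average inhibition reaching 50% or more with the compound at 20 µM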;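 also: resorufin red fluorescence formed as diaphorase reduces resazurin using NADPH; 0% = DMSO with enzyme and 100% = DMSO without enzyme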
Diaphorase 30uM: diaphorase inhibitors and chemical oxidizers, confirmation, counter-screen for P. falciparum G6PD inhibitor project, biochemical, fluorescence intensity, 30 µM NADPH; 29% of 820 active; inhibition, % at 20 µM; shares compounds with PfG6PD inh; Diaphorase/resazurin coupled assay, resorufin fluorescence; AID 504863, 2011;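 active = inhibition averaging 50% or more, tested at 20 µM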;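 also: 0% = DMSO with enzyme and 100% = DMSO wells lacking diaphorase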
Active calls of the source: *; . = not tested or not shown.

SMILES	Diaph act CS	HKDC1 inh	Diaph inh CS	G6PDH counter	PfG6PD inh	PfGluPho conf	others
CC1Cc2ccccc2N1C(=O)CSc1ncccn1 (stereo unspecified)	.	-3	.	.	1	.
CC1(C)CC(N2CCN(CCO)CC2)=CC(=S)N1	.	-5	.	.	-1	.
c1ccc(-c2nn3c(Cn4cnc5ccccc54)nnc3s2)cc1	0.9	-21	6	-14	64*	27
COc1ccc(/C=N/Nc2nncn2N)cc1Br	.	14	.	.	79*	40
Cc1cccc(C(=O)NNC(=O)c2c(-c3ccccc3Cl)noc2C)c1O	.	-9	.	.	-6	.
CC(C)N(C)C1=CC(=O)C(N(C)C(C)C)=CC1=O	.	4	.	.	67*	6
COC(=O)NC(=S)Nc1ccc(Oc2ccc(Cl)cc2Cl)c(Cl)c1	0.8	9	21	0	82*	12
O=C1c2ccccc2-c2onc3c(N4CCN(CCO)CC4)cc(N4CCN(C(=O)c5ccco5)CC4)c1c23	.	24	.	.	75*	35
Cc1ccc(CONC(=O)c2ccc(C)cc2)cc1	.	-5	.	.	6	.
Cc1cc(-c2n[nH]c(=S)n2/N=C/c2ccc(Cl)c([N+](=O)[O-])c2)n[nH]1	0.8	2	23	6	18	.
CN(C)S(=O)(=O)c1ccc(F)c(C(=O)Nc2ccccc2C(=O)NC2CC2)c1	.	-3	.	.	-14	.
Nc1ccccc1N=c1ssnc1Cl	1.1	-3	-7	7	59	.
CCN(CC(=O)NCc1ccc(Cl)cc1)C(=O)C(C)Sc1ccccc1 (stereo unspecified)	.	-6	.	.	-1	.
O=c1ccc2cc(S(=O)(=O)N3CCN(c4ccc(Cl)cc4)CC3)ccc2o1	.	-6	.	.	-7	.
COc1ccccc1C(=O)NCCC(=O)N1CCN(c2ccccc2O)CC1	.	4	.	.	6	.
Nc1c(C(=O)Nc2ccc(Cl)c(C(=O)O)c2)sc2nc3c(cc12)CCCC3	.	6	.	.	59*	10
CCN(CC)CCn1c2ccccc2c(=O)c2c(O)ccc(O)c21	.	14	.	.	84*	98*	Diaphorase 10uM=31;Diaphorase 30uM=30
N#Cc1c(NC(=O)Cn2nc(C(F)(F)F)c3c2CCCC3)sc2c1CCC2	0.9	-18	6	3	70*	43
CCCCn1c(SCC(=O)c2ccc(OC)cc2OC)nc2cc(S(N)(=O)=O)ccc21	0.8	6	21	0	96*	42
O=C(O)c1ccccc1C(=O)c1ccc2c(c1)N(Cc1cccc(F)c1)C(=O)CO2	0.8	9	16	5	93*	58*	Diaphorase 10uM=58*;Diaphorase 30uM=52*
c1ccc(Nc2ccc3c4c(cccc24)CC3)cc1	0.9	-2	6	6	20	.
Cc1cc(C)n(S(=O)(=O)c2ccc(C)c(C)c2)n1	.	4	.	.	-18	.
C#CCOCCOCCOCCNc1nc(N2CCN(C(=O)CCCCCCCCCCNC(=O)[C@@H](CCSC)n3cc(CCO)nn3)CC2)nc(N2CCN(C(=O)CCCCCCCCCCNC(=O)[C@H](CO)n3cc(CCCCCN)nn3)CC2)n1	.	-16	.	.	52	.
O=C(Nc1ccccc1C(=O)N/N=C/c1ccco1)c1ccccc1Cl	0.8	0	18	-1	70*	52*	Diaphorase 10uM=52*;Diaphorase 30uM=39
